According to ChEMBL document CHEMBL3627607, “A Novel Pyrazolopyridine with in Vivo Activity in Plasmodium berghei- and Plasmodium falciparum-Infected Mouse Models from Structure-Activity Relationship Studies around the Core of Recently Identified Antimalarial Imidazopyridazines” (J Med Chem, 2015):
Calls of active or inactive are those of the source. No cut-off for these calls is given here.

Columns and labels:
[1] = tested on: Plasmodium falciparum; experiment: Antiplasmodial activity against Plasmodium falciparum 3D7 infected in po dosed non-myelodepleted NOD-SCID IL2Rgammanull mouse engrafted with human erythrocytes assessed as reduction of parasitemia level administered qd for 4 days; format: functional; settings: 3D7, po, 96 h
How it was run: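 P. falciparum-infected engrafted NSG mice were dosed orally once daily for four consecutive days. Blood parasitemia was monitored, and a 90% effective dose was derived along with the blood exposure at that dose.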

[2] = tested on: Plasmodium falciparum; experiment: Antiplasmodial activity against multidrug resistant Plasmodium falciparum K1 infected in human erythrocytes after 48 hrs by [3H]-hypoxanthine incorporation assay; format: functional, organism-based
[3] = tested on: Plasmodium falciparum; experiment: Antiplasmodial activity against drug sensitive Plasmodium falciparum NF54 infected in human erythrocytes after 48 hrs by [3H]-hypoxanthine incorporation assay; format: functional, organism-based
[4] = tested on: Liver microsome; experiment: Metabolic stability of the compound in human liver microsomes assessed as compound remaining at 0.1 uM after 30 mins by LC-MS/MS analysis; format: ADME; settings: 0.5 h
[5] = Metabolic stability of the compound in mouse liver microsomes assessed as compound remaining at 0.1 uM after 30 mins by LC-MS/MS analysis; format: ADME; settings: 0.5 h
[6] = tested on: Liver microsome; experiment: Metabolic stability of the compound in rat liver microsomes assessed as compound remaining at 0.1 uM after 30 mins by LC-MS/MS analysis; format: ADME; settings: 0.5 h
[7] = Solubility of the compound in 0.01M HCl at pH 2 by Nephelometric analysis; format: physicochemical; settings: buffer
[8] = tested on: Plasmodium berghei; experiment: Antiplasmodial activity against Plasmodium berghei ANKA expressing GFP infected in mouse assessed as mouse cured from disease at 50 mg/kg, po qd for 4 days; format: functional, organism-based
[9] = tested on: Plasmodium berghei; experiment: Antiplasmodial activity against Plasmodium berghei ANKA expressing GFP infected in mouse assessed as means survival days at 3 mg/kg, po qd for 4 days; format: functional
How it was run: (§1)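 Mice (n = 3) infected with GFP-transfected P. berghei ANKA. Compounds dissolved or suspended in HPMC vehicle (0.5% w/v hydroxypropylmethylcellulose, 0.5% v/v benzyl alcohol, 0.4% v/v Tween 80, 0.9% w/v NaCl in water). Dosed orally 4, 24, 48 and 72 h after infection. Parasitemia read by flow cytometry (detection limit 0.1%). Survival recorded as mean survival time in days.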

[10] = tested on: Plasmodium berghei; experiment: Antiplasmodial activity against Plasmodium berghei ANKA expressing GFP infected in mouse assessed as means survival days at 50 mg/kg, po qd for 4 days; format: functional; how it was run: as §1
[11] = tested on: Plasmodium berghei; experiment: Antiplasmodial activity against Plasmodium berghei ANKA expressing GFP infected in mouse assessed as means survival days at 10 mg/kg, po qd for 4 days; format: functional; how it was run: as §1
[12] = tested on: Plasmodium berghei; experiment: Antiplasmodial activity against Plasmodium berghei ANKA expressing GFP infected in mouse assessed as reduction of parasitemia level at 3 mg/kg, po qd for 4 days measured on day 4 post last dose by flow cytometric analysis relative to control; format: functional; design: scale not given: the % may be the effect or the level left
How it was run: (§2)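 Mice (n = 3) infected with GFP-transfected P. berghei ANKA. Test agents were suspended in HPMC vehicle (0.5% w/v hydroxypropylmethylcellulose, 0.5% v/v benzyl alcohol, 0.4% v/v Tween 80, 0.9% w/v NaCl in water). Dosed orally at 4, 24, 48 and 72 h post-infection. Parasitemia read by flow cytometry on day 4 (96 h), detection limit 0.1%. Activity = control-minus-treated mean % parasitemia, relative to control.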

[13] = tested on: Plasmodium berghei; experiment: Antiplasmodial activity against Plasmodium berghei ANKA expressing GFP infected in mouse assessed as reduction of parasitemia level at 50 mg/kg, po qd for 4 days measured on day 4 post last dose by flow cytometric analysis relative to control; format: functional; design: scale not given: the % may be the effect or the level left; how it was run: as §2
[14] = tested on: Plasmodium berghei; experiment: Antiplasmodial activity against Plasmodium berghei ANKA expressing GFP infected in mouse assessed as reduction of parasitemia level at 10 mg/kg, po qd for 4 days measured on day 4 post last dose by flow cytometric analysis relative to control; format: functional; design: scale not given: the % may be the effect or the level left; how it was run: as §2
[15] = Half life in rat at 20 mg/kg, po; format: ADME, organism-based; settings: in vivo
[16] = Selectivity index, ratio of IC50 for African green monkey VERO cells to IC50 for Plasmodium falciparum NF54; format: toxicity, cell-based; settings: read-out: Ratio IC50
[17] = Oral bioavailability in rat at 20 mg/kg; format: ADME, organism-based; settings: in vivo
[18] = Selectivity index, ratio of IC50 for CHO cells to IC50 for Plasmodium falciparum NF54; format: toxicity, cell-based; settings: hamster, read-out: Ratio IC50
[19] = Selectivity index, ratio of IC50 for CHO cells to IC50 for multidrug resistant Plasmodium falciparum K1; format: toxicity, cell-based; settings: hamster, read-out: Ratio IC50
[20] = Plasma clearance in rat at 5 mg/kg, iv; format: ADME, organism-based
[21] = Volume of distribution in rat at 5 mg/kg, iv; format: ADME, organism-based; settings: in vivo
[22] = Half life in rat at 5 mg/kg, iv; format: ADME, organism-based; settings: in vivo
[23] = Selectivity index, ratio of IC50 for African green monkey VERO cells to IC50 for multidrug resistant Plasmodium falciparum K1; format: toxicity, cell-based; settings: read-out: Ratio IC50
[24] = target: Voltage-gated inwardly rectifying potassium channel KCNH2 (Homo sapiens, UniProt Q12809); experiment: Inhibition of human ERG potassium channel by ionworks patch-clamp electrophysiology assay
[25] = tested on: Plasmodium berghei; experiment: Antiplasmodial activity against Plasmodium berghei ANKA expressing GFP infected in mouse assessed as means survival days at 30 mg/kg, po qd for 4 days; format: functional
[26] = tested on: Plasmodium berghei; experiment: Antiplasmodial activity against Plasmodium berghei ANKA expressing GFP infected in mouse assessed as reduction of parasitemia level at 30 mg/kg, po qd for 4 days; format: functional; design: scale not given: the % may be the effect or the level left
[27] = tested on: Plasmodium berghei; experiment: Antiplasmodial activity against sporozoite stage of Plasmodium berghei expressing luciferase infected in human HepG2-A16-CD81EGFP cells preincubated with cells for 18 hrs followed by protozoal infection measured after 48 hrs by bioluminescence assay; format: functional, organism-based
How it was run: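 HepG2 cells were pretreated 18 h with compound, then infected with freshly dissected luciferase-expressing P. berghei sporozoites. After a further 48 h with compound, viability of exoerythrocytic forms and of HepG2 host cells was read by bioluminescence.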

[28] = tested on: Blood; experiment: Drug level in mouse blood at 50 mg/kg, po after 24 hrs; format: ADME, organism-based; settings: in vivo, 24 h, BLD = below limit of detection
How it was run: (§3)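 Snapshot whole-blood levels of parent and its sulfone metabolite at 1, 4 and 24 h after the first 50 mg/kg oral dose. Samples came from the P. berghei-infected efficacy mice, dosed in HPMC suspension vehicle.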

[29] = Drug level in mouse blood at 50 mg/kg, po after 1 hr; format: ADME, organism-based; settings: read-out: Drug uptake; how it was run: as §3
[30] = Drug level in mouse blood at 50 mg/kg, po after 4 hrs; format: ADME, organism-based; settings: read-out: Drug uptake; how it was run: as §3

Sequence of Voltage-gated inwardly rectifying potassium channel KCNH2 (Q12809 whole entry): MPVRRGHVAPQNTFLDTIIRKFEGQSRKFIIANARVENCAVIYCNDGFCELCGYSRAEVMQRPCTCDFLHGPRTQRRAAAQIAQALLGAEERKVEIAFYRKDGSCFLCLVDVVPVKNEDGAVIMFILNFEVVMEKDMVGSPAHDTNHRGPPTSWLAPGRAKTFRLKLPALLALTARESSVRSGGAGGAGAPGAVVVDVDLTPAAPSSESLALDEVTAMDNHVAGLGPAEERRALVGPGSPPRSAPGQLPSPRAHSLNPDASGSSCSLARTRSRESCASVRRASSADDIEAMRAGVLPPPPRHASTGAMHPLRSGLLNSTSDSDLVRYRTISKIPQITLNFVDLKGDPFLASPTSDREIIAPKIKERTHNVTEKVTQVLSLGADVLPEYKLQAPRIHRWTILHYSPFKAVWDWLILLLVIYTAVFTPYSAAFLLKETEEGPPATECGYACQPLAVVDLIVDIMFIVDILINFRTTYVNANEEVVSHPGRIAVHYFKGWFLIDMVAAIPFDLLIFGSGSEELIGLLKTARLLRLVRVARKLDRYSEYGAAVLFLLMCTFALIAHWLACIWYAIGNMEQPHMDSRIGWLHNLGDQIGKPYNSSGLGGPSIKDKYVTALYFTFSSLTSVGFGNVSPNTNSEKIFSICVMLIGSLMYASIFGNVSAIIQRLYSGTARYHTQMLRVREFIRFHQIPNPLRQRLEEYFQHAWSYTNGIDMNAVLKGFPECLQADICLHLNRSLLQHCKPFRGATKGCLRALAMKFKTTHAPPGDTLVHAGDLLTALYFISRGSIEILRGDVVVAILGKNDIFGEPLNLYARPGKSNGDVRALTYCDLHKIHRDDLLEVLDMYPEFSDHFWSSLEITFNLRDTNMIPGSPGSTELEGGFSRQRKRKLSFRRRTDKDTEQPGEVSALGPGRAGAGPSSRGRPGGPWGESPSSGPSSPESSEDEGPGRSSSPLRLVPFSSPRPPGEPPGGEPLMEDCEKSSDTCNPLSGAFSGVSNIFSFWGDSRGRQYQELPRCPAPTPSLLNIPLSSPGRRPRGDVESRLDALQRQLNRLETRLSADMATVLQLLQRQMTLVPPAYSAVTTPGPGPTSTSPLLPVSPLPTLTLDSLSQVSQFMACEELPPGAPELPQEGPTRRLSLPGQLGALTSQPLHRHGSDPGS

SMILES: CCc1nc(N)nc(N)c1-c1ccc(Cl)cc1 [PYRIMETHAMINE]
- ED90 [1]: 0.9 mg/kg

SMILES: CS(=O)(=O)c1ccc(-c2nnc3ccc(-c4cccc(S(C)(=O)=O)c4)cn23)cc1
- IC50 [2]: > 1000 nM
- IC50 [3]: > 1000 nM

SMILES: CS(=O)(=O)c1ccc(-c2cnc3ccc(-c4cccc(S(=O)(=O)C5CC5)c4)nn23)cc1
- Stability [4]: Stable
- Stability [5]: Stable
- Stability [6]: Stable

SMILES: CS(=O)(=O)c1ccc(-c2cnc3cnc(-c4cccc(S(C)(=O)=O)c4)cn23)cc1
- solubility [7]: soluble
- Stability [4]: Stable
- Stability [5]: Stable
- Stability [6]: Stable
- IC50 [3]: 877 nM

SMILES: CS(=O)(=O)c1ccc(-c2nnc3ccc(-c4cccc(C(F)(F)F)c4)cn23)cc1
- IC50 [2]: > 1000 nM
- IC50 [3]: > 1000 nM

SMILES: CS(=O)(=O)c1ccc(-c2cnc3ccc(-c4cccc(C(F)(F)F)c4)nn23)cc1
- Activity [8]: Active
- MSD [9]: 4 days
- Stability [4]: Stable
- Stability [5]: Stable
- MSD [10]: >30 days
- MSD [11]: 7 days
- Stability [6]: Stable
- IC50 [2]: 46 nM
- Activity [12]: <40%
- Activity [13]: 99.8%
- IC50 [3]: 60 nM
- Activity [14]: 70%

SMILES: CS(=O)(=O)c1ccc(-c2nnc3ccc(-c4cccc(S(C)(=O)=O)c4)nn23)cc1
- IC50 [3]: > 2340 nM

SMILES: CS(=O)(=O)c1ccc(-c2cnn3c2NC(c2cccc(C(F)(F)F)c2)CC3)cc1 (stereo not given)
- IC50 [3]: < 100 nM

SMILES: CS(=O)(=O)c1ccc(-c2cnc3ccc(-c4cccc(S(=O)(=O)C5CC5)c4)cn23)cc1
- half-life [15]: 3.9 h
- selectivity ratio [16]: 700
- bioavailability [17]: 51%
- selectivity ratio [18]: 700
- selectivity ratio [19]: 700
- Stability [4]: Stable
- Stability [5]: Stable
- MSD [10]: 10 days
- clearance [20]: 8.7 mL/min/kg
- Vd [21]: 2.3 L/kg
- Stability [6]: Stable
- half-life [22]: 3 h
- IC50 [2]: 38 nM
- selectivity ratio [23]: 700
- Activity [13]: 99.5%
- IC50 [3]: 46 nM

SMILES: CS(=O)(=O)c1ccc(-c2cnc3ncc(-c4cccc(S(C)(=O)=O)c4)cn23)cc1
- IC50 [2]: > 1000 nM
- IC50 [3]: > 1000 nM

SMILES: CS(=O)(=O)c1ccc(-c2cnn3ccc(-c4cccc(C(F)(F)F)c4)nc23)cc1
- Stability [4]: Stable
- Stability [5]: Stable
- Stability [6]: Stable
- IC50 [2]: 43 nM
- IC50 [3]: 48 nM

SMILES: CS(=O)(=O)c1ccc(-c2cnn3ccc(-c4cccc(C(F)(F)F)c4)cc23)cc1
- Stability [4]: Stable
- Stability [5]: Stable
- Stability [6]: Stable
- IC50 [3]: 98 nM

SMILES: CS(=O)(=O)c1ccc(-c2cnc3ccc(-c4cccc(S(C)(=O)=O)c4)cn23)cc1
- Stability [4]: Stable
- IC50 [24]: 4800 nM
- Stability [5]: Stable
- Stability [6]: Stable
- IC50 [2]: 113 nM
- IC50 [3]: 150 nM

SMILES: O[C@@H](c1cc(C(F)(F)F)nc2c(C(F)(F)F)cccc12)[C@H]1CCCCN1 (relative stereo) [(S,R)-MEFLOQUINE]
- MSD [25]: 29 days
- Activity [26]: 99.9%
- ED90 [1]: 7.7 mg/kg

SMILES: CS(=O)(=O)c1ccc(-c2cnn3ccc(-c4cccc(S(C)(=O)=O)c4)nc23)cc1
- Stability [4]: Stable
- Stability [5]: Stable
- Stability [6]: Stable
- IC50 [2]: 2.2 nM
- IC50 [3]: 2.6 nM

SMILES: C[S+]([O-])c1ccc(-c2cnc3ccc(-c4cccc(S(=O)(=O)C5CC5)c4)nn23)cc1 (stereo not given)
- Activity [8]: Active
- MSD [9]: 7 days
- Stability [4]: Stable
- Stability [5]: Stable
- MSD [10]: >30 days
- MSD [11]: 8 days
- Stability [6]: Stable
- Activity [12]: 98%
- Activity [13]: 99.8%
- Activity [14]: 99.6%

SMILES: C[C@H]1[C@H](OC(=O)CCC(=O)O)O[C@@H]2O[C@@]3(C)CC[C@H]4[C@H](C)CC[C@@H]1[C@@]24OO3 [ARTESUNATE]
- MSD [25]: 10 days
- IC50 [2]: 4 nM
- Activity [26]: 99%
- IC50 [3]: 3 nM
- ED90 [1]: 11.1 mg/kg

SMILES: CS(=O)(=O)c1ccc(-c2cnc3ccc(-c4cccc(S(C)(=O)=O)c4)nn23)cc1
- selectivity ratio [16]: > 1000
- selectivity ratio [18]: > 1000
- selectivity ratio [19]: > 1000
- Stability [4]: Stable
- IC50 [24]: 900 nM
- Stability [5]: Stable
- MSD [10]: 7 days
- Stability [6]: Stable
- selectivity ratio [23]: > 1000
- Activity [13]: 99.8%
- IC50 [27]: 4.1 nM

SMILES: CCN(CC)CCCC(C)Nc1ccnc2cc(Cl)ccc12 (stereo not given) [CHLOROQUINE]
- ED90 [1]: 4.3 mg/kg

SMILES: CS(=O)(=O)c1ccc(-c2cnn3c2NC(c2cccc(S(=O)(=O)C4CC4)c2)CC3)cc1 (stereo not given)
- solubility [7]: soluble
- Drug uptake [28]: BLD
- selectivity ratio [16]: > 1000
- concentration at 1 h [29]: 456 nM
- selectivity ratio [18]: > 1000
- selectivity ratio [19]: > 1000
- Stability [4]: Stable
- concentration at 4 h [30]: 177 nM
- Stability [5]: Stable
- MSD [10]: 7 days
- Stability [6]: Stable
- IC50 [2]: 46 nM
- selectivity ratio [23]: > 1000
- Activity [13]: 78%
- IC50 [3]: 44 nM
